From ChEMBL document CHEMBL1122019, “Synthesis and enzymic activity of 6-carbethoxy- and 6-ethoxy-3,7-disubstituted-pyrazolo[1,5-a]pyrimidines and related derivatives as adenosine cyclic 3' ,5'-phosphate phosphodiesterase inhibitors” (1982) come the findings set out here.

The species entered for experiment [1] is Oryctolagus cuniculus. The experiment can be described thus: Ratio of I50 of compound and I50 of theophylline for inhibition of cAMP phosphodiesterase isolated from rabbit lung. A digest of the protocol: (§1)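 Partially purified cAMP PDEs from beef heart, rabbit lung and rabbit kidney. Assay mixture in 0.5 mL: 25 μmol Tris-HCl pH 7.5, 5 μmol MgCl2, 10–75 μg enzyme protein, 350 pmol [3H]cAMP, and at least seven inhibitor concentrations (0.5 μM–5 mM). 5'-AMP formed measured at at least three time points (3–12 min) to confirm linear rates. I50 read graphically from % inhibition vs log concentration; α = I50 compound / I50 theophylline, with theophylline run in each experiment.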

The species entered for experiment [2] is Oryctolagus cuniculus. Kind of experiment: Ratio of I50 of compound and I50 of theophylline for inhibition of cAMP phosphodiesterase isolated from rabbit kidney.
The species named for experiment [3] is Sus scrofa. Kind of experiment: Inhibition of ADP-induced platelet aggregation at 100 ug/mL. Type of experiment: functional. The procedure, abridged: (§2)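 Platelet-rich plasma from pig blood anticoagulated with sodium citrate (final 0.3 g/100 mL in blood), spun 500g for 20 min at 20 °C; about 2.0–8.0×10^8 platelets/mL, counted in duplicate. ADP-induced aggregation followed turbidimetrically at 600 nm with stirring (Born method). Criterion: 50% inhibition at ≤100 mcg/mL test compound, compared with adenosine as standard.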

The species named for experiment [4] is Sus scrofa. The experiment can be described thus: Inhibition of ADP-induced platelet aggregation at 50 ug/mL. Type of experiment: functional. A digest of the protocol: as §2
The species named for experiment [5] is Bos taurus. Kind of experiment: Relative inhibition of bovine heart cAMP phosphodiesterase compared to theophylline. The procedure, abridged: as §1
For experiment [6], the species on record is Oryctolagus cuniculus. Kind of experiment: Relative inhibition of rabbit lung cAMP Phosphodiesterase compared to theophylline (Insoluble).
Experiment [7] can be described thus: Inhibition of ADP-induced platelet aggregation at 100 ug/mL.
The species entered for experiment [8] is Sus scrofa. Kind of experiment: Inhibition of ADP-induced platelet aggregation at 25 ug/mL. The class given is functional. A digest of the protocol:
as §2

Experiment [9] is filed under the species Oryctolagus cuniculus. The experiment can be described thus: Relative inhibition of rabbit lung cAMP Phosphodiesterase compared to theophylline. The procedure, abridged: as §1
Experiment [10] relates to cAMP phosphodiesterase (Bos taurus). The experiment can be described thus: Relative inhibition of beef heart cAMP phosphodiesterase compared to theophylline. Particulars: target entry is the homologue from another species.

Take `CCCOc1c(OCC)cnc2c(CC)cnn12`: the Ratio in experiment [1] is 1.6; in experiment [2], 1.3.
As to `CCOc1cnc2c(CC)cnn2c1NCC(=O)O`, the values for the Ratio in [1] and in [2] were 0.7 and 0.4, respectively.
For `CCCNc1c(C(=O)OCC)cnc2c(CC)cnn12`, in that order: 3.6 and 3.2.
For `CCOC(=O)c1cnc2c(CC)cnn2c1NN(C)C`, in that order: 3.7 and 1.4.
As a reminder, the inhibition is the relative decrease from the control value, in per cent. Low readings indicate little suppression, high ones strong suppression. In the case of `CCOC(=O)c1cnc2ccnn2c1NCCO`, testing at 100 µg/mL in experiment [3] gave an inhibition of 92%. Also, at 50 µg/mL the inhibition in experiment [4] was 47%. For the same compound, the Ratio in [1] is 1.5; in experiment [2], 0.3.
Regarding `CCOc1cc(C)nc2ccnn12`, the Ratio in [1] stood at 1.4.
For `CCOC(=O)c1cnc2ccnn2c1NN(C)C`, the Ratio in experiment [1] amounted to 2; in experiment [2], 1.1.
For `CCCNc1c(C(=O)OCC)cnc2ccnn12`, in that order: 5.9 and 13.
As to `CCOC(=O)c1cnc2ccnn2c1NCC(=O)O`, the inhibition at 100 µg/mL in [3] was determined as 76%. In experiment [4], this compound gave an inhibition at 50 µg/mL of 67%. The Ratio in experiment [1] amounted to 1.7; in experiment [2], 1.2.
As for `COC(CNc1cc(C)nc2c(Br)cnn12)OC`, in experiment [1], the Ratio came out at 6.8.
For the compound `CCCOc1c(C(=O)OCC)cnc2ccnn12`, the Ratio in [1] and in [2] was 0.6 each time.
Consider `CCSc1cc(C)nc2c(CC)cnn12`, for which the Ratio in [1] was found to be 8.9.
In experiment [3], `CCNc1c(C(=O)OCC)cnc2c(Br)cnn12` yielded an inhibition at 100 µg/mL of 77%. In addition, the Ratio in experiment [1] came out at 4; in experiment [2], 8.
In the case of `CCOC(=O)c1cnc2c(C(=O)OCC)cnn2c1N`, in experiment [3], the inhibition at 100 µg/mL is 96%. Also, the inhibition at 50 µg/mL in [4] stood at 47%. For the same compound, the Ratio in [5] was 0.7; in experiment [1], 1.5; in experiment [2] it was 2.
In experiment [3], `CCOC(=O)c1cnc2ccnn2c1N` gave an inhibition at 100 µg/mL of 94%. Besides, the inhibition at 50 µg/mL in experiment [4] was found to be 50%. In addition, the Ratio in experiment [1] worked out at 0.9; in experiment [2], 1.
The compound `CCCNc1c(C(=O)OCC)cnc2c(Br)cnn12` returned an inhibition at 100 µg/mL in experiment [3] of 50%. The Ratio in [1] came out at 6; in experiment [2], 7.2.
`CCCNc1c(OCC)cnc2c(CC)cnn12`: the Ratio in experiment [1] worked out at 3.7; in [2], 3.4.
As to `CCOC(=O)c1cnc2c([N+](=O)[O-])cnn2c1N`, the Ratio result in [6] is “Insoluble”.
Turning to `CCOC(=O)c1cnc2c(Br)cnn2c1NCC(=O)O`, the Ratio came to 2.6 in experiment [5], 2.4 in [1] and 1.5 in experiment [2].
On to `CCOC(=O)c1cnc2c(CC)cnn2c1SCC`, for which the Ratio in experiment [1] was 13; in experiment [2], 5.5.
Taken in the same sequence, the figures for `CCOC(=O)c1cnc2ccnn2c1Cl` were 0.6 and 0.6.
Take `CCCOc1cc(C)nc2c(CC)cnn12`: the Ratio in experiment [1] was 5.4.
In the case of `Nc1ncnc2c1ncn2[C@@H]1O[C@H](CO)[C@@H](O)[C@H]1O` [ADENOSINE], 100 µg/mL produced 64% inhibition in [7].
On to `CCCOc1c(C(=O)OCC)cnc2c(Br)cnn12`, for which the results for the Ratio in experiment [1] and in [2] were 2.7 and 1.8, respectively.
As for `CCOC(=O)c1cnc2c(Br)cnn2c1N(CC)CC`, the Ratio in [5] worked out at 3.5; in [1], 6; in experiment [2], 6.
Turning to `CCCCNc1cc(C)nc2c(Br)cnn12`, the Ratio in experiment [1] was determined as 1.5.
Turning to `CCCNc1cc(C)nc2c(CC)cnn12`, the Ratio in [1] stood at 9.4.
For the compound `CCOC(=O)c1cnc2c(Br)cnn2c1O`, testing at 100 µg/mL in experiment [3] gave an inhibition of 88%. Testing at 50 µg/mL in experiment [4] gave an inhibition of 34%. Also, the Ratio was found to be 0.5 in experiment [1] and 1 in experiment [2].
`Cc1cc(NN)n2nccc2n1`: in experiment [1], the Ratio is 1.5.
In the case of `CCOC(=O)c1cnc2c(Br)cnn2c1N`, the inhibition at 100 µg/mL in experiment [3] worked out at 68%. The compound also came in with an inhibition at 25 µg/mL in experiment [8] of 67%. In experiment [6], the Ratio result is given as “Insoluble”.
With `CCOC(=O)c1cnc2c(Br)cnn2c1NCCO`, testing at 100 µg/mL in experiment [3] gave an inhibition of 72%. Further, the Ratio was found to be 1.3 in experiment [1] and 3.1 in experiment [2].
`Cc1cc(N2CCCCC2)n2nccc2n1`: the figures for the Ratio in experiment [9] and in [10] were 2.4 and 1.5, respectively.
`CCOC(=O)c1cnc2ccnn2c1SCC`: the Ratio in [1] turned out to be 4.3; in experiment [2] it was 0.8.
Regarding `CCOC(=O)c1cnc2ccnn2c1S`, the Ratio in experiment [5] was determined as 1.2; in experiment [1] it was 2; in experiment [2], 1.
Take `CCNc1c(C(=O)OCC)cnc2ccnn12`: 100 µg/mL produced 86% inhibition in experiment [3]. Besides, 50 µg/mL produced 42% inhibition in experiment [4]. Also, the values for the Ratio in [1] and in experiment [2] were 4.3 and 5.2, respectively.
Turning to `CCCOc1c(C(=O)OCC)cnc2c(CC)cnn12`, the Ratio in experiment [1] and in experiment [2] was 2.4 each time.
In turn, `CCOC(=O)c1cnc2c(C(=O)OCC)cnn2c1O` returned an inhibition at 100 µg/mL in experiment [3] of 68%. In addition, the inhibition at 50 µg/mL in experiment [4] worked out at 23%. Further, the Ratio in experiment [1] came out at 0.6; in experiment [2] it was 0.4.
Consider `Cc1cc(NCCO)n2nccc2n1`, for which, in experiment [1], the Ratio came to 0.5.
For `CCOc1cnc2c(CC)cnn2c1NCCC(=O)O`, the Ratio in experiment [1] came out at 1; in [2] it was 0.6.
On to `CCOC(=O)c1cnc2ccnn2c1N(CC)CC`, for which the Ratio in [5] amounted to 2.3; in [1] it was 1.8; in [2], 2.
